“Also recorded” adds a separate entry of the source. Read-outs that look alike come from different tables or passages of the source. Blank lines part the entries; values can stand above or below the compound they belong to.
Key:
[1] = Safety and tolerability; type: in vivo, human; conditions: healthy participants
Outline: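 Open-label, randomized, 2-period, 2-sequence crossover in healthy men and women of non-childbearing potential, aged 18–55 years. Arms were a single oral 250 mg dose of test compound after overnight fast, or the same dose on day 5 of proton pump inhibitor 40 mg daily for 5 days. Dosing was supervised, in the morning with 240 mL water. All participants dosed at least once were included. AEs, ECGs, vital signs and safety labs were reviewed throughout.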

[2] = repeated administration; cited from earlier work
[3] = type: in vivo, human; conditions: for AUC(0-inf): AUCinf; for AUC(0-t): AUClast
[4] = aqueous solution, cited from earlier work
[5] = N = 15 per treatment, MedDRA preferred term
[6] = healthy participants, plasma, single oral crizotinib 250 mg on day 5 of esomeprazole 40 mg/day (n = 15)
[7] = healthy participants, single oral crizotinib 250 mg on day 5 of esomeprazole 40 mg/day (n = 15)
[8] = human, plasma, oral, 250 mg, Adjusted Geometric Mean, Reference, Reference: single 250-mg crizotinib dose after overnight fasting
[9] = human, plasma, oral, Adjusted Geometric Mean, Test, Test: esomeprazole 40 mg per day for 5 days and single 250-mg crizotinib dose after overnight fasting on day 5
[10] = human, plasma, po, 250 mg, Arithmetic Mean ± SD, healthy participants, plasma, single oral crizotinib 250 mg on day 5 of esomeprazole 40 mg/day (n = 15)
[11] = human, plasma, po, 250 mg, Geometric Mean (%CV), healthy participants, plasma, single oral crizotinib 250 mg on day 5 of esomeprazole 40 mg/day (n = 15)
[12] = Reference: single 250-mg crizotinib dose after overnight fasting
[13] = Test: esomeprazole 40 mg per day for 5 days and single 250-mg crizotinib dose after overnight fasting on day 5
[14] = molar ratio PF-06260182/crizotinib, single oral crizotinib 250 mg alone (n = 15)

- Effect of esomeprazole coadministration on peak exposure (Cmax) ([3]; esomeprazole 40 mg once daily x 5 days, single crizotinib 250 mg): did not affect; also recorded: no effect
- tmax, median (range) [3, 6]: 5.00 (3.00‐6.00) h
- CL/F (apparent clearance after oral dose), Arithmetic Mean ± SD [3, 7]: 124.8 ± 40.9 L/h
- CL/F (apparent clearance after oral dose), Geometric Mean (%CV) [3, 7]: 117.8 (33) L/h
- AUC(0-inf) [3, 8]: 2370 ng·h/mL
- AUC(0-t) [3, 8]: 2240 ng·h/mL
- Cmax [3, 8]: 115 ng/mL
- AUC(0-inf) [3, 9]: 2120 ng·h/mL
- AUC(0-t) [3, 9]: 2010 ng·h/mL
- Cmax [3, 9]: 117 ng/mL
- Tmax ([3]; human, plasma, po, 250 mg): 5 h
- half-life ([3]; human, plasma, po, 250 mg): 35.8 ± 4.4 h
- AUC(0-inf) [3, 10]: 2260 ± 891 ng·h/mL
- AUC(0-inf) [3, 11]: 2120 ng·h/mL
- AUC(0-t) [3, 10]: 2170 ± 876 ng·h/mL
- AUC(0-t) [3, 11]: 2020 ng·h/mL
- Cmax [3, 10]: 119 ± 32.9 ng/mL
- Cmax [3, 11]: 115 ng/mL
- half-life ([3]; human, plasma, po, 250 mg, t1/2 (terminal elimination half-life), Arithmetic Mean ± SD, healthy participants, plasma, single oral crizotinib 250 mg after overnight fast, alone (n = 15)): 33.2 ± 7 h
- Median time to Cmax ([3]; with or without esomeprazole, single crizotinib 250 mg): 5 h
Structure (SMILES): C[C@@H](Oc1cc(-c2cnn(C3CCNCC3)c2)cnc1N)c1c(Cl)ccc(F)c1Cl [Crizotinib]
- gastrointestinal disorders (system organ class), all causality [1]: 11 participants
- nervous system disorders (system organ class), all causality [1]: 4 participants
- treatment-related gastrointestinal disorders (system organ class) [1]: 11 participants
- Discontinuations due to AEs, all causality ([1]; N = 15 per treatment): 0
- Dose reductions or temporary discontinuation due to AEs ([1]; N = 15 per treatment): 0
- Participants with AEs, all causality ([1]; N = 15 per treatment): 12 (12)
- Participants with AEs, treatment-related ([1]; N = 15 per treatment): 12 (12)
- Participants with serious AEs ([1]; N = 15 per treatment): 0
- Participants with severe AEs ([1]; N = 15 per treatment): 0
- Abdominal pain upper, all causality [1, 5]: 0
- Abdominal pain, all causality [1, 5]: 3 (3)
- Abdominal pain, treatment-related [1, 5]: 3 (3)
- Abnormal gastrointestinal sounds, all causality [1, 5]: 1 (1)
- Abnormal gastrointestinal sounds, treatment-related [1, 5]: 1 (1)
- Diarrhea, all causality [1, 5]: 11 (11)
- Diarrhea, treatment-related [1, 5]: 11 (11)
- Dizziness, all causality [1, 5]: 2 (2)
- Dizziness, treatment-related [1, 5]: 2 (2)
- Fatigue, all causality [1, 5]: 2 (2)
- Fatigue, treatment-related [1, 5]: 2 (2)
- Headache, all causality [1, 5]: 2 (2)
- Headache, treatment-related [1, 5]: 2 (2)
- Nausea, all causality [1, 5]: 2 (2)
- Nausea, treatment-related [1, 5]: 2 (2)
- Number of AEs, all causality ([1]; treatment-emergent): 28
- Number of AEs, treatment-related ([1]; treatment-emergent): 24
- Number of AEs, treatment-related ([1]; treatment-emergent, listed as crizotinib): Twenty‐four
- Overall safety and tolerability ([1]; single 250-mg dose): generally safe and well tolerated
- time to steady state [2]: 15 days
- solubility ([4]; pH 1.6): > 10000 µg/mL
- solubility ([4]; pH 8.2): < 100 µg/mL

- AUCinf, Adjusted Geometric Mean, Reference [3, 12]: 446.0 ng·h/mL
- AUClast, Adjusted Geometric Mean, Reference [3, 12]: 436.9 ng·h/mL
- Cmax, Adjusted Geometric Mean, Reference [3, 12]: 34.8 ng/mL
- AUCinf, Adjusted Geometric Mean, Test [3, 13]: 367.8 ng·h/mL
- AUClast, Adjusted Geometric Mean, Test [3, 13]: 359.8 ng·h/mL
- Cmax, Adjusted Geometric Mean, Test [3, 13]: 26.9 ng/mL
- apparent t1/2, mean value ([3]; both treatments (crizotinib alone and with esomeprazole)): ≈ 20 hours
- AUCinf, Arithmetic Mean ± SD [3, 6]: 383 ± 127 ng·h/mL
- AUCinf, Geometric Mean (%CV) [3, 6]: 364 (33) ng • h/mL
- AUClast, Arithmetic Mean ± SD [3, 6]: 376 ± 126 ng·h/mL
- AUClast, Geometric Mean (%CV) [3, 6]: 357 (34) ng • h/mL
- Cmax, Arithmetic Mean ± SD [3, 6]: 27.7 ± 6.8 ng/mL
- Cmax, Geometric Mean (%CV) [3, 6]: 26.8 (25) ng/mL
- t1/2 (terminal elimination half-life), Arithmetic Mean ± SD [3, 6]: 19.5 ± 5.9 h
- tmax, median (range) [3, 6]: 6.00 (5.00‐8.05) h
- MRAUCinf (metabolite to parent ratio of AUCinf), Geometric Mean (%CV) ([3]; molar ratio PF-06260182/crizotinib, single oral crizotinib 250 mg alone (n = 14)): 0.18 (16)
- MRAUClast (metabolite to parent ratio of AUClast), Geometric Mean (%CV) [3, 14]: 0.19 (18)
- MRCmax (metabolite to parent ratio of Cmax), Geometric Mean (%CV) [3, 14]: 0.29 (26)
Structure (SMILES): CC(Oc1cc(-c2cnn(C3CCNC(=O)C3)c2)cnc1N)c1c(Cl)ccc(F)c1Cl (stereo not shown) [PF‐06260182]

Structure (SMILES): COc1ccc2nc([S@@+]([O-])Cc3ncc(C)c(OC)c3C)[nH]c2c1 [esomeprazole, Esomeprazole]
- gastrointestinal disorders (system organ class), all causality [1]: 3 participants
- nervous system disorders (system organ class), all causality [1]: 2 participants
- treatment-related gastrointestinal disorders (system organ class) [1]: 3 participants
- Number of AEs, treatment-related ([1]; treatment-emergent): 7

Reference: article PMC9299459 (Clinical Pharmacology in Drug Development, 2021)
